The source made the active and inactive calls. The calls are words filed in the database; no cut-off is given here.
Assays:
Cannabinoid receptor 1 = Cannabinoid receptor 1 (Homo sapiens, UniProt P21554); assay: Agonist activity at human recombinant Cannabinoid receptor 1 by GTPgammaS binding assay; assay type: functional; conditions: read-out: pEC50 (converted)
Summary of the method: (§1)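 [35S]GTPγS filtration assay. Membranes (5 µg CB2 or 10 µg/well CB1), permeabilized with equal mass of saponin, preincubated 20 min at room temperature with compound (0-100 μM) in 20 mM HEPES, 100 mM NaCl, 10 mM MgCl2, 10 µM GDP, pH 7.4. Then 0.3 nM [35S]GTPγS for 30 min at 37 °C. Quintuplicate, ≥3 experiments. pEC50 from non-linear fit.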

Cannabinoid receptor 2 [1] = molecular target: T1, Cannabinoid receptor 2 (Homo sapiens, UniProt P34972); assay: Agonist activity at human recombinant Cannabinoid receptor 2 by GTPgammaS binding assay; assay type: functional; conditions: for EC50: read-out: pEC50 (converted); summary of the method: as §1
Cannabinoid receptor 2 [2] = molecular target: T1, Cannabinoid receptor 2; assay: Displacement of [3H]CP55,940 from human CB2 receptor expressed in CHO cells membrane assessed as residual activity at 0.1 uM by scintillation counting analysis relative to control; assay type: cell membranes
Summary of the method: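 Membranes (2.5 µg) from CHO cells stably expressing human CB2, in 50 mM Tris-HCl, 5 mM MgCl2, 1 mM CaCl2, 2 mg/mL BSA, pH 7.4. Incubated 30 min at 37 °C with 0.8 nM [3H]CP55,940 and 0.1 µM compound (final). Nonspecific binding with 1 µM unlabelled CP55,940. Filtered on PEI-soaked GF/B filters, scintillation counted. Quintuplicate, ≥3 experiments.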

Chain of Cannabinoid receptor 1 (P21554 whole entry): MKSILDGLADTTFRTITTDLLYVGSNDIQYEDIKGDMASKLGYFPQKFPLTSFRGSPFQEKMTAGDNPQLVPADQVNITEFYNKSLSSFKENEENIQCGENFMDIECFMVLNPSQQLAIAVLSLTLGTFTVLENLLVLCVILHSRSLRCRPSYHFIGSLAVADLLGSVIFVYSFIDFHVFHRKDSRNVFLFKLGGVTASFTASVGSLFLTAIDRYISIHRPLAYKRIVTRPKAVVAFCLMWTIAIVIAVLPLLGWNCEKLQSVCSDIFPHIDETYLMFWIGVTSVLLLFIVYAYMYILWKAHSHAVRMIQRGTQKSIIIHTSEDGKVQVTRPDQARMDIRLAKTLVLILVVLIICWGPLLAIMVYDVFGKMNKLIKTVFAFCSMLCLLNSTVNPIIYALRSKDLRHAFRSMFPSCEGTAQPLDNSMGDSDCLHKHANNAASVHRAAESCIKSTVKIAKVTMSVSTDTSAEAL
T1 sequence (P34972 whole entry): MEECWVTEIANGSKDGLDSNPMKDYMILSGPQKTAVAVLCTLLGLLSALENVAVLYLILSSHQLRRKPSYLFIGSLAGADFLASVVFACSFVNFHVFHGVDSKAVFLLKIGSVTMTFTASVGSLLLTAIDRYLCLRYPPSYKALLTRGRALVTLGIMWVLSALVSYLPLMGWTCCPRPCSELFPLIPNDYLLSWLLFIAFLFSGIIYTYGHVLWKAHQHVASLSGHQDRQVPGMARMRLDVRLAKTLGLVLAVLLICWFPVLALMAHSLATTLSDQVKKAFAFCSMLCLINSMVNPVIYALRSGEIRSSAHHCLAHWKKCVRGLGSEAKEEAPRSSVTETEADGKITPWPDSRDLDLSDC

With Cn1cnc(S(=O)(=O)Oc2ccc3c(c2)OC2(CCCCC2)N(Cc2ccccc2)C3=O)c1 the EC50 (Cannabinoid receptor 1) was > 10000 nM, the EC50 (Cannabinoid receptor 2 [1]) was 1000 nM and the Activity (Cannabinoid receptor 2 [2]) was < 80%.

With COc1cccc(S(=O)(=O)Oc2ccc3c(c2)OC2(CCCCC2)N(Cc2ccccc2)C3=O)c1 the EC50 (Cannabinoid receptor 1) was > 10000 nM, the EC50 (Cannabinoid receptor 2 [1]) was 417 nM and the Activity (Cannabinoid receptor 2 [2]) was < 80%.

With O=C1c2ccc(OS(=O)(=O)c3ccc(-c4ccc(Cl)cc4)cc3)cc2OC2(CCCCC2)N1Cc1ccccc1 the Activity (Cannabinoid receptor 2 [2]) was < 80%.

O=C1c2ccc(OS(=O)(=O)c3ccc4c(c3)OCCO4)cc2OC2(CCOCC2)N1Cc1ccccc1 was tested, and the Activity (Cannabinoid receptor 2 [2]) was < 80%.

With COc1cccc(COc2ccc3c(c2)OC(C)(C)N(Cc2ccc(C(C)C)cc2)C3=O)c1 the pEC50 (Cannabinoid receptor 2 [1]) was “inactive” and the Activity (Cannabinoid receptor 2 [2]) was < 80%.

CN(C)C(=O)CN1C(=O)c2ccc(OS(=O)(=O)c3ccc(Br)cc3)cc2OC1(C)C was tested, and the Activity (Cannabinoid receptor 2 [2]) was < 80%.

O=C1c2ccc(OS(=O)(=O)c3ccc([N+](=O)[O-])cc3)cc2OC2(CCOCC2)N1Cc1ccccc1 was tested, and the Activity (Cannabinoid receptor 2 [2]) was < 80%.

Cc1ccc(S(=O)(=O)Oc2ccc3c(c2)OC(C)(C)N(Cc2ccc(F)cc2)C3=O)cc1 was tested, and the EC50 (Cannabinoid receptor 1) was > 10000 nM, the EC50 (Cannabinoid receptor 2 [1]) was 195 nM and the Activity (Cannabinoid receptor 2 [2]) was < 80%.

In the case of COc1cccc(COc2ccc3c(c2)OC(C)(C)N(Cc2ccc(F)cc2)C3=O)c1, the pEC50 (Cannabinoid receptor 2 [1]) is reported as “inactive” and the Activity (Cannabinoid receptor 2 [2]) is reported as < 80%.

With CC(C)(C)C(=O)COc1ccc2c(c1)OC(C)(C)N(Cc1ccccc1)C2=O the pEC50 (Cannabinoid receptor 2 [1]) was “inactive” and the Activity (Cannabinoid receptor 2 [2]) was < 80%.

For O=C1NC2(CCCCC2)Oc2cc(OS(=O)(=O)c3ccccc3[N+](=O)[O-])ccc21, the EC50 (Cannabinoid receptor 1) was > 10000 nM, the EC50 (Cannabinoid receptor 2 [1]) was 2140 nM and the Activity (Cannabinoid receptor 2 [2]) was < 80%.

For COc1cccc(S(=O)(=O)Oc2ccc3c(c2)OC2(CCCCC2)N(Cc2ccc(C(C)C)cc2)C3=O)c1, the Activity (Cannabinoid receptor 2 [2]) was < 80%.

For CN1C(=O)c2ccc(OS(=O)(=O)c3cccc4ccccc34)cc2OC1(C)C, the EC50 (Cannabinoid receptor 1) was 7240 nM, the EC50 (Cannabinoid receptor 2 [1]) was 2950 nM and the Activity (Cannabinoid receptor 2 [2]) was < 80%.
